In ChEMBL document CHEMBL4765441, “Design, synthesis and anti-cancer activity of pyrrole-imidazole polyamides through target-downregulation of c-kit gene expression” (Eur J Med Chem, 2020):
Activity calls are given as the source filed them. The calls are words filed in the database; no cut-off is given here.

Experiments:
SGC-7901 [1] = test: Induction of apoptosis in human SGC7901 cells assessed as necrotic cells at 15 uM incubated for 36 hrs by Annexin V-FITC/propidium iodide staining-based flow cytometric analysis (reference value: 0.34 %); format: functional
GISTT1 [2] = test: Down regulation of c-kit gene expression at transcriptional level in human GIST-T1 cells; format: functional, cell-based
[3] = Drug localization in nucleus of human SGC-7901 cells incubated for 24 hrs by Hoechst-33342 staining based confocal laser scanning microscopic analysis; format: ADME, subcellular; conditions: sgc-7901, 24 h
Method in brief: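 SGC-7901 cells cultured 24 h, then given fluorescein-labeled polyamide (1.0, unit unclear) for 4 h. Medium replaced and culture continued 20 h. Live cells viewed at ×300, then fixed in 4% paraformaldehyde for 10 min. Nuclei stained with Hoechst 33342 for 5 min, PBS-washed, imaged by confocal laser scanning microscopy.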

A549 [4] = test: Down regulation of c-kit gene expression in human A549 cells incubated for 36 hrs by Western blot analysis; format: functional, cell-based
Method in brief: (§1)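 Cells exposed to compound for 36 h, then lysed in RIPA and protein measured by BCA. 30 units of total protein separated by 10% SDS-PAGE, transferred to PVDF and blocked with 5% BSA. Primary antibodies, with β-tubulin as reference, at 4 °C; secondary 2 h; ECL detection. Bands quantified by densitometry, mean ± SD, n = 3.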

A549 [5] = test: Induction of apoptosis in human A549 cells assessed as early apoptotic cells at 15 uM incubated for 36 hrs by Annexin V-FITC/propidium iodide staining-based flow cytometric analysis (reference value: 1.41 %); format: functional
SGC-7901 [6] = test: Down regulation of c-kit gene expression in human SGC-7901 cells incubated for 36 hrs by Western blot analysis; format: functional, cell-based; method in brief: as §1
SGC-7901 [7] = test: Induction of morphological changes in human SGC7901 cells assessed as appearance of round shaped cells at 7.5 uM incubated for 36 hrs by microscopic analysis; format: functional, cell-based
Method in brief: (§2)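 Cells seeded at 2 × 10^5 per well and grown 24 h. Medium then replaced with compound-containing medium. After 36 h co-culture, morphology inspected by light microscopy.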

MKN-45 = test: Antiproliferative activity against human MKN-45 cells assessed as reduction in cell viability incubated for 48 hrs by xCELLigence RTCA; format: functional, cell-based; conditions: MKN-45, 48 h
SGC-7901 [8] = test: Induction of morphological changes in human SGC7901 cells assessed as cell detachment at 7.5 uM incubated for 36 hrs by microscopic analysis; format: functional, cell-based; method in brief: as §2
Bel-7402 = test: Antiproliferative activity against human Bel-7402 cells assessed as reduction in cell viability incubated for 48 hrs by xCELLigence RTCA; format: functional, cell-based; conditions: Bel-7402, 48 h
SGC-7901 [9] = test: Induction of apoptosis in human SGC7901 cells assessed as viable cells at 15 uM incubated for 36 hrs by Annexin V-FITC/propidium iodide staining-based flow cytometric analysis (reference value: 93.2 %); format: functional; conditions: read-out: Activity
SGC-7901 [10] = test: Antiproliferative activity against human SGC7901 cells assessed as reduction in cell viability incubated for 48 hrs by xCELLigence RTCA; format: functional, cell-based; conditions: SGC-7901, 48 h
A549 [11] = test: Induction of apoptosis in human A549 cells assessed as viable cells at 7.5 uM incubated for 36 hrs by Annexin V-FITC/propidium iodide staining-based flow cytometric analysis (reference value: 97.9 %); format: functional; conditions: read-out: Activity
A549 [12] = test: Induction of morphological changes in human A549 cells assessed as cell detachment at 15 uM incubated for 36 hrs by microscopic analysis; format: functional, cell-based; method in brief: as §2
A549 [13] = test: Antiproliferative activity against human A549 cells assessed as reduction in cell viability incubated for 48 hrs by xCELLigence RTCA; format: functional, cell-based; conditions: A549, 48 h
SGC-7901 [14] = test: Induction of apoptosis in human SGC7901 cells assessed as necrotic cells at 7.5 uM incubated for 36 hrs by Annexin V-FITC/propidium iodide staining-based flow cytometric analysis (reference value: 0.34 %); format: functional
SGC-7901 [15] = test: Induction of morphological changes in human SGC7901 cells assessed as apoptotic body formation at 7.5 uM incubated for 36 hrs by microscopic analysis; format: functional, cell-based; method in brief: as §2
A549 [16] = test: Induction of apoptosis in human A549 cells assessed as viable cells at 15 uM incubated for 36 hrs by Annexin V-FITC/propidium iodide staining-based flow cytometric analysis (reference value: 97.9 %); format: functional; conditions: read-out: Activity
GISTT1 [17] = test: Antiproliferative activity against human GIST-T1 cells; format: functional, cell-based
SGC-7901 [18] = test: Induction of apoptosis in human SGC7901 cells assessed as early apoptotic cells at 7.5 uM incubated for 36 hrs by Annexin V-FITC/propidium iodide staining-based flow cytometric analysis (reference value: 2.74 %); format: functional
dsDNA = test: Binding affinity to 5'-AGGGGAGGCGAGGAGGGGCGTGGCCGG-3'/3'-TCCCCTCCGCTCCTCCCCGCACCGGCC-5' dsDNA (unknown origin) by circular dichroism spectroscopic analysis; format: nucleic-acid assay; conditions: Homo sapiens
Method in brief: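 Target duplex annealed at 95 °C, held 24 h in pH 7.0 buffer (10 mM sodium cacodylate, 100 mM NaCl, 0.5% DMSO), then degassed. Compound titrated in at compound:DNA ratios 0.0–3.0, room temperature, 15 min equilibration per addition. CD read 225–400 nm in a 5 mm quartz cell at 100 nm/min, 5.0 nm bandwidth. Average of three parallel runs.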

GISTT1 [19] = test: Down regulation of c-kit gene expression at translational level in human GIST-T1 cells at 5 uM; format: functional, cell-based
A549 [20] = test: Inhibition of cell migration in human A549 cells at 1.5 uM incubated for 48 hrs by inverted fluorescence microscope based scratch wound healing assay; format: functional
Method in brief: (§3)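 20 × 10^4 cells per well grown to 80% confluence. Wound scratched with a pipette tip, washed twice with PBS and photographed under an inverted fluorescence microscope. Cells then held in serum-free medium with compound for 48 h. Migration measured as distance moved from the wound edge; mean ± SD, n = 3.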

SGC-7901 [21] = test: Inhibition of cell migration in human SGC7901 cells at 1.5 uM incubated for 48 hrs by inverted fluorescence microscope based scratch wound healing assay; format: functional; method in brief: as §3
A549 [22] = test: Induction of apoptosis in human A549 cells assessed as late apoptotic cells at 15 uM incubated for 36 hrs by Annexin V-FITC/propidium iodide staining-based flow cytometric analysis (reference value: 0.41 %); format: functional
A549 [23] = test: Induction of apoptosis in human A549 cells assessed as early apoptotic cells at 7.5 uM incubated for 36 hrs by Annexin V-FITC/propidium iodide staining-based flow cytometric analysis (reference value: 1.41 %); format: functional
SGC-7901 [24] = test: Induction of apoptosis in human SGC7901 cells assessed as early apoptotic cells at 15 uM incubated for 36 hrs by Annexin V-FITC/propidium iodide staining-based flow cytometric analysis (reference value: 2.74 %); format: functional
SGC-7901 [25] = test: Down regulation of c-kit mRNA expression in human SGC-7901 cells at 7.5 uM incubated for 36 hrs by Western blot analysis; format: functional, cell-based; conditions: in the assay text read “RT-PCR analysis” for “Western blot analysis”
Method in brief: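 Cells treated for 36 h. Total RNA quantified by Nanodrop and checked on 1.5% agarose with ethidium bromide. 400 ng RNA per one-step RT-PCR with c-kit-specific primers; reverse transcription 30 min at 50 °C, then 2 min at 94 °C. Normalized to β-actin; semi-quantitative.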

Drug uptake [3]: Active | IC50 (MKN-45): 7.41 µM | IC50 (Bel-7402): 11.2 µM | IC50 (SGC-7901 [10]): 2.96 µM | IC50 (A549 [13]): 5.97 µM | Activity (dsDNA): Active
SMILES: CC(=O)Nc1cn(C)c(C(=O)Nc2cn(C)c(C(=O)Nc3cc(C(=O)Nc4cn(C)c(C(=O)NCCC(=O)Nc5cn(C)c(C(=O)Nc6cn(C)c(C(=O)NCC[C@@H](N)C(=O)Nc7cc(C(=O)Nc8cc(C(=O)NC[C@@H](O)CC(=O)Nc9cc(C(=O)Nc%10cn(C)c(C(=O)Nc%11cc(C(=O)Nc%12cc(C(=O)NCCC(=O)NCCCN(C)C)n(C)c%12)n(C)c%11)n%10)n(C)c9)n(C)c8)n(C)c7)n6)n5)n4)n(C)c3)n2)n1.Cl.Cl
Activity (SGC-7901 [1]): 1.83% | Activity (GISTT1 [2]): Active | Activity (A549 [4]): Dose-dependent effect | Activity (A549 [5]): 28.9% | Activity (SGC-7901 [6]): Dose-dependent effect | Activity (SGC-7901 [7]): Active | Activity (SGC-7901 [8]): Active | viability at 15 µM (SGC-7901 [9]): 43.6% | viability at 7.5 µM (A549 [11]): 60.5% | Activity (A549 [12]): Active | Activity (SGC-7901 [14]): 0.92% | Activity (SGC-7901 [15]): Active | viability at 15 µM (A549 [16]): 51.4% | Activity (GISTT1 [17]): Active | Activity (SGC-7901 [18]): 32.4% | Activity (GISTT1 [19]): Active | inhibition at 1.5 µM (A549 [20]): 83.8% | inhibition at 1.5 µM (SGC-7901 [21]): 85.7% | Activity (A549 [22]): 19.6% | Activity (A549 [23]): 22.7% | Activity (SGC-7901 [24]): 41.7% | Activity (SGC-7901 [25]): Active
